Measurements published in ChEMBL document CHEMBL1955721, “Syntheses and cellular investigations of 17(3)-, 15(2)-, and 13(1)-amino acid derivatives of chlorin e(6)” (J Med Chem, 2011).

Experiments:
[1] = Drug uptake in human Hep2 cell mitochondria at 10 uM after 18 hrs by fluorescence microscopic analysis; assay type: ADME; conditions: hep-2, 18 h
Outline: (§1)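 HEp2 cells grown 48 h on glass-bottom wells, then exposed to 10 µM compound for 18 h. Co-stained 30 min at 37 °C with LysoSensor Green 50 nM, MitoTracker Green 250 nM, ER Tracker Blue/White 100 nM or BODIPY FL C5 ceramide. Washed three times with PBS. Organelle sites scored by fluorescence overlay microscopy as major or minor.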

[2] = Drug uptake in human Hep2 cell golgi at 10 uM after 18 hrs by fluorescence microscopic analysis; assay type: ADME, cell-based; conditions: hep-2, 18 h; outline: as §1
[3] = Drug uptake in human Hep2 cell lysosomes at 10 uM after 18 hrs by fluorescence microscopic analysis; assay type: ADME, cell-based, Lysosome; conditions: hep-2, 18 h; outline: as §1
[4] = Drug uptake in human Hep2 cell endoplasmic reticulum at 10 uM after 18 hrs by fluorescence microscopic analysis; assay type: ADME, cell-based; conditions: hep-2, 18 h; outline: as §1
HEp-2 [5] = assay: Ratio of IC50 for cytotoxicity against human Hep2 cells under dark condition to IC50 for human Hep2 cells in presence of 1 J/cm'2 light; assay type: functional
HEp-2 [6] = assay: Cytotoxicity against human Hep2 cells under dark condition after 18 hrs by celltiter blue assay; assay type: functional, cell-based; conditions: HEp-2, 18 h
Outline: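 HEp2 cells (passages 4–15) plated 7500/well and grown 48 h. Two-fold serial dilutions from 400 to 50 µM applied for 18 h in the dark. Medium replaced, then CellTiter Blue added and incubated 4 h. Untreated cells taken as 100% viable, 0.2% saponin-treated as 0%.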

HEp-2 [7] = assay: Cytotoxicity against human Hep2 cells after overnight incubation followed by cells irradiated with 1 J/cm'2 light for 20 mins measured after overnight incubation by celltiter blue assay; assay type: functional, cell-based; conditions: HEp-2, light or radiation study
Outline: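 HEp2 cells in 50:50 DMEM:AMEM with 5% FBS, passages 4–15, plated 7500/well and grown 48 h. Loaded overnight at 6.25–100 µM. Medium then swapped for one with 50 mM HEPES pH 7.2. Irradiated 20 min with a 100 W halogen lamp through a 610 nm long-pass filter (~1 J/cm2), IR cut by 10 mm water, plate on ice-water. Incubated overnight at 37 °C, then CellTiter Blue viability read.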

HEp-2 [8] = assay: Drug uptake in human Hep2 cells at 10 uM after 24 hrs by fluorescence microscopic analysis relative to chlorin e6; assay type: ADME, cell-based; conditions: hep-2, 24 h
Outline: (§2)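 HEp2 cells plated 7500/well and grown 48 h. Given 10 µM compound (final DMSO ≤1%, Cremophor 0.1%) for 0, 1, 2, 4, 8, 12 and 24 h. Washed with PBS and lysed in 0.25% Triton X-100. Intracellular compound read by intrinsic fluorescence (ex 355/em 650 nm) in a plate reader and normalized to cell number by CyQuant.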

HEp-2 [9] = assay: Drug uptake in human Hep2 cells at 10 uM measured up to 25 hrs by […]; assay type: ADME, cell-based; conditions: hep-2, 24 h, in the assay text read “24 hrs” for “25 hrs”; outline: as §2

| Structure (SMILES) | Drug uptake [1] | Drug uptake [2] | Drug uptake [3] | Drug uptake [4] | fold change (FC) (HEp-2 [8]) | Drug uptake (HEp-2 [9]) | Ratio IC50 (HEp-2 [5]) | IC50 (HEp-2 [6]) [µM] | IC50 (HEp-2 [7]) [µM] |
| --- | --- | --- | --- | --- | --- | --- | --- | --- | --- |
| C=Cc1c(C)c2cc3nc(c(CC(=O)N[C@@H](CCCCN)C(=O)OC)c4[nH]c(cc5nc(cc1[nH]2)C(C)=C5CC)c(C)c4C(=O)OC)[C@@H](CCC(=O)OC)[C@@H]3C | Not Active | Active | Active | Active | 18 |  | >13.9 | > 400 | 28.8 |
| C=Cc1c(C)c2cc3nc(c(CC(=O)OC)c4[nH]c(cc5nc(cc1[nH]2)C(C)=C5CC)c(C)c4C(=O)OC)[C@@H](CCC(=O)N[C@@H](CCCCN)C(=O)OC)[C@@H]3C | Not Active | Active | Active | Active |  | Active | >15.3 | > 400 | 26.2 |
| C=Cc1c(C)c2cc3nc(c(CC(=O)O)c4[nH]c(cc5nc(cc1[nH]2)C(C)=C5CC)c(C)c4C(=O)O)[C@@H](CCC(=O)O)[C@@H]3C [CHLORIN E6] | Not Active | Not Active | Active | Active |  | Active | >19.2 | > 400 | 20.8 |
| C=Cc1c(C)c2cc3nc(c(CC(=O)OC)c4[nH]c(cc5nc(cc1[nH]2)C(C)=C5CC)c(C)c4C(=O)NCCNC(=O)[C@@H](N)CCCCN)[C@@H](CCC(=O)OC)[C@@H]3C | Not Active | Active | Active | Active |  | Active | 200.3 | 268 | 1.34 |

Further lines, with some results ahead:

| Drug uptake [1] | Drug uptake [2] | Drug uptake [3] | Drug uptake [4] | fold change (FC) (HEp-2 [8]) | Drug uptake (HEp-2 [9]) | Structure (SMILES) | Ratio IC50 (HEp-2 [5]) | IC50 (HEp-2 [6]) [µM] | IC50 (HEp-2 [7]) [µM] |
| --- | --- | --- | --- | --- | --- | --- | --- | --- | --- |
| Not Active | Active | Active | Active |  | Active | C=Cc1c(C)c2cc3nc(c(CC(=O)OC)c4[nH]c(cc5nc(cc1[nH]2)C(C)=C5CC)c(C)c4C(=O)NCCC(=O)N[C@@H](CC(=O)O)C(=O)O)[C@@H](CCC(=O)OC)[C@@H]3C | 468.2 | 384 | 0.82 |
| Active | Not Active | Active | Active |  | Active | C=Cc1c(C)c2cc3nc(c(CC(=O)N[C@@H](CC(=O)O)C(=O)O)c4[nH]c(cc5nc(cc1[nH]2)C(C)=C5CC)c(C)c4C(=O)OC)[C@@H](CCC(=O)OC)[C@@H]3C | 93.4 | 373 | 4 |
| Active | Active | Active | Active |  | Active | C=Cc1c(C)c2cc3nc(c(CC(=O)OC)c4[nH]c(cc5nc(cc1[nH]2)C(C)=C5CC)c(C)c4C(=O)N[C@@H](CC(=O)O)C(=O)O)[C@@H](CCC(=O)OC)[C@@H]3C | 466.6 | 285 | 0.61 |
